Results from ChEMBL document CHEMBL4689842, “EUbOPEN Chemogenomics Library wave 1” (2021).

Test system: Fibroblast
Assay: Multiplex assay against human fibroblast
Format: toxicity, cell-based
How it was run: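 Cells stained live at seeding with Hoechst33342, BioTracker Green Microtubule Cytoskeleton Dye, MitoTracker Red and Annexin V Alexa Fluor 680 were imaged on a CQ1 microscope at 37°C and 5% CO2 after compound addition. Their classification by CellPathfinder machine-learning gating ran from Hoechst high-intensity objects versus normal cells, to healthy, pyknosed or fragmented nuclei among normal cells, to mitotic or apoptotic among pyknosed cells. Tubulin, mitochondrial-mass and membrane-permeability phenotypes are per cents of healthy-nucleus cells.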

[1] = 12 h, 1 µM, compound concentration 1 uM, replicate 1
[2] = 12 h, 1 µM, compound concentration 1 uM, replicate 2
[3] = 12 h, 10 µM, compound concentration 10 uM, replicate 1
[4] = 12 h, 10 µM, compound concentration 10 uM, replicate 2
[5] = 24 h, 1 µM, compound concentration 1 uM, replicate 1
[6] = 24 h, 1 µM, compound concentration 1 uM, replicate 2
[7] = 24 h, 10 µM, compound concentration 10 uM, replicate 1
[8] = 24 h, 10 µM, compound concentration 10 uM, replicate 2
[9] = 48 h, 1 µM, compound concentration 1 uM, replicate 1
[10] = 48 h, 1 µM, compound concentration 1 uM, replicate 2
[11] = 48 h, 10 µM, compound concentration 10 uM, replicate 1
[12] = 48 h, 10 µM, compound concentration 10 uM, replicate 2

Compound: C=CC(=O)Nc1cccc(C(=O)Nc2ccc(Nc3cc(-c4[nH]c(SC)nc4C)ccn3)cc2)c1
- Population Apoptotic (%) [1]: 69%
- Population Fragmented Nuclei (%) [1]: 23%
- Population Healthy Nuclei (%) [1]: 43%
- Population Hoechst High Intensity Objects (%) [1]: 11%
- Population Membrane Permeable-Phenotype (%) [1]: 28%
- Population Mitochondria Different-Phenotype (%) [1]: 8%
- Population Mitotic Cells (%) [1]: 30%
- Population Normal (%) [1]: 88%
- Population Pyknosed Nuclei (%) [1]: 33%
- Population Tubulin-Different-Phenotype (%) [1]: 36%
- Total Cell Count [1]: 131
- Population Apoptotic (%) [2]: 0%
- Population Fragmented Nuclei (%) [2]: 2%
- Population Healthy Nuclei (%) [2]: 94%
- Population Hoechst High Intensity Objects (%) [2]: 14%
- Population Membrane Permeable-Phenotype (%) [2]: 0%
- Population Mitochondria Different-Phenotype (%) [2]: 7%
- Population Mitotic Cells (%) [2]: 100%
- Population Normal (%) [2]: 85%
- Population Pyknosed Nuclei (%) [2]: 2%
- Population Tubulin-Different-Phenotype (%) [2]: 23%
- Total Cell Count [2]: 112
- Population Apoptotic (%) [3]: 50%
- Population Fragmented Nuclei (%) [3]: 27%
- Population Healthy Nuclei (%) [3]: 50%
- Population Hoechst High Intensity Objects (%) [3]: 19%
- Population Membrane Permeable-Phenotype (%) [3]: 18%
- Population Mitochondria Different-Phenotype (%) [3]: 13%
- Population Mitotic Cells (%) [3]: 50%
- Population Normal (%) [3]: 80%
- Population Pyknosed Nuclei (%) [3]: 22%
- Population Tubulin-Different-Phenotype (%) [3]: 29%
- Total Cell Count [3]: 109
- Population Apoptotic (%) [4]: 40%
- Population Fragmented Nuclei (%) [4]: 6%
- Population Healthy Nuclei (%) [4]: 83%
- Population Hoechst High Intensity Objects (%) [4]: 18%
- Population Membrane Permeable-Phenotype (%) [4]: 7%
- Population Mitochondria Different-Phenotype (%) [4]: 12%
- Population Mitotic Cells (%) [4]: 60%
- Population Normal (%) [4]: 81%
- Population Pyknosed Nuclei (%) [4]: 10%
- Population Tubulin-Different-Phenotype (%) [4]: 12%
- Total Cell Count [4]: 78
- Population Apoptotic (%) [5]: 60%
- Population Fragmented Nuclei (%) [5]: 20%
- Population Healthy Nuclei (%) [5]: 55%
- Population Hoechst High Intensity Objects (%) [5]: 13%
- Population Membrane Permeable-Phenotype (%) [5]: 29%
- Population Mitochondria Different-Phenotype (%) [5]: 3%
- Population Mitotic Cells (%) [5]: 39%
- Population Normal (%) [5]: 86%
- Population Pyknosed Nuclei (%) [5]: 24%
- Population Tubulin-Different-Phenotype (%) [5]: 34%
- Total Cell Count [5]: 134
- Population Apoptotic (%) [6]: 37%
- Population Fragmented Nuclei (%) [6]: 3%
- Population Healthy Nuclei (%) [6]: 87%
- Population Hoechst High Intensity Objects (%) [6]: 4%
- Population Membrane Permeable-Phenotype (%) [6]: 2%
- Population Mitochondria Different-Phenotype (%) [6]: 10%
- Population Mitotic Cells (%) [6]: 62%
- Population Normal (%) [6]: 95%
- Population Pyknosed Nuclei (%) [6]: 8%
- Population Tubulin-Different-Phenotype (%) [6]: 25%
- Total Cell Count [6]: 122
- Population Apoptotic (%) [7]: 30%
- Population Fragmented Nuclei (%) [7]: 32%
- Population Healthy Nuclei (%) [7]: 43%
- Population Hoechst High Intensity Objects (%) [7]: 13%
- Population Membrane Permeable-Phenotype (%) [7]: 20%
- Population Mitochondria Different-Phenotype (%) [7]: 4%
- Population Mitotic Cells (%) [7]: 69%
- Population Normal (%) [7]: 86%
- Population Pyknosed Nuclei (%) [7]: 23%
- Population Tubulin-Different-Phenotype (%) [7]: 30%
- Total Cell Count [7]: 113
- Population Apoptotic (%) [8]: 40%
- Population Fragmented Nuclei (%) [8]: 5%
- Population Healthy Nuclei (%) [8]: 85%
- Population Hoechst High Intensity Objects (%) [8]: 11%
- Population Membrane Permeable-Phenotype (%) [8]: 8%
- Population Mitochondria Different-Phenotype (%) [8]: 14%
- Population Mitotic Cells (%) [8]: 60%
- Population Normal (%) [8]: 88%
- Population Pyknosed Nuclei (%) [8]: 9%
- Population Tubulin-Different-Phenotype (%) [8]: 12%
- Total Cell Count [8]: 95
- Population Apoptotic (%) [9]: 62%
- Population Fragmented Nuclei (%) [9]: 25%
- Population Healthy Nuclei (%) [9]: 50%
- Population Hoechst High Intensity Objects (%) [9]: 11%
- Population Membrane Permeable-Phenotype (%) [9]: 34%
- Population Mitochondria Different-Phenotype (%) [9]: 3%
- Population Mitotic Cells (%) [9]: 37%
- Population Normal (%) [9]: 88%
- Population Pyknosed Nuclei (%) [9]: 23%
- Population Tubulin-Different-Phenotype (%) [9]: 25%
- Total Cell Count [9]: 129
- Population Apoptotic (%) [10]: 100%
- Population Fragmented Nuclei (%) [10]: 36%
- Population Healthy Nuclei (%) [10]: 61%
- Population Hoechst High Intensity Objects (%) [10]: 17%
- Population Membrane Permeable-Phenotype (%) [10]: 28%
- Population Mitochondria Different-Phenotype (%) [10]: 2%
- Population Mitotic Cells (%) [10]: 0%
- Population Normal (%) [10]: 82%
- Population Pyknosed Nuclei (%) [10]: 1%
- Population Tubulin-Different-Phenotype (%) [10]: 20%
- Total Cell Count [10]: 69
- Population Apoptotic (%) [11]: 43%
- Population Fragmented Nuclei (%) [11]: 37%
- Population Healthy Nuclei (%) [11]: 47%
- Population Hoechst High Intensity Objects (%) [11]: 12%
- Population Membrane Permeable-Phenotype (%) [11]: 11%
- Population Mitochondria Different-Phenotype (%) [11]: 0%
- Population Mitotic Cells (%) [11]: 56%
- Population Normal (%) [11]: 87%
- Population Pyknosed Nuclei (%) [11]: 14%
- Population Tubulin-Different-Phenotype (%) [11]: 23%
- Total Cell Count [11]: 123
- Population Apoptotic (%) [12]: 100%
- Population Fragmented Nuclei (%) [12]: 36%
- Population Healthy Nuclei (%) [12]: 57%
- Population Hoechst High Intensity Objects (%) [12]: 13%
- Population Membrane Permeable-Phenotype (%) [12]: 20%
- Population Mitochondria Different-Phenotype (%) [12]: 3%
- Population Mitotic Cells (%) [12]: 0%
- Population Normal (%) [12]: 86%
- Population Pyknosed Nuclei (%) [12]: 5%
- Population Tubulin-Different-Phenotype (%) [12]: 27%
- Total Cell Count [12]: 118
